Numbering of substitutions follows the chain as printed. Activity calls are given as the source filed them. The rule behind the calls is not given here.
Experiments:
[1] = system: T1, Androgen receptor (Homo sapiens), P10275 [Q592D]; assay: Inhibition of human androgen receptor Q592D mutant expressed in human PC3 cells assessed as inhibition of transcription activity after 24 hrs by luciferase reporter gene assay; format: cell-based; conditions: PC-3
T1 sequence (whole entry): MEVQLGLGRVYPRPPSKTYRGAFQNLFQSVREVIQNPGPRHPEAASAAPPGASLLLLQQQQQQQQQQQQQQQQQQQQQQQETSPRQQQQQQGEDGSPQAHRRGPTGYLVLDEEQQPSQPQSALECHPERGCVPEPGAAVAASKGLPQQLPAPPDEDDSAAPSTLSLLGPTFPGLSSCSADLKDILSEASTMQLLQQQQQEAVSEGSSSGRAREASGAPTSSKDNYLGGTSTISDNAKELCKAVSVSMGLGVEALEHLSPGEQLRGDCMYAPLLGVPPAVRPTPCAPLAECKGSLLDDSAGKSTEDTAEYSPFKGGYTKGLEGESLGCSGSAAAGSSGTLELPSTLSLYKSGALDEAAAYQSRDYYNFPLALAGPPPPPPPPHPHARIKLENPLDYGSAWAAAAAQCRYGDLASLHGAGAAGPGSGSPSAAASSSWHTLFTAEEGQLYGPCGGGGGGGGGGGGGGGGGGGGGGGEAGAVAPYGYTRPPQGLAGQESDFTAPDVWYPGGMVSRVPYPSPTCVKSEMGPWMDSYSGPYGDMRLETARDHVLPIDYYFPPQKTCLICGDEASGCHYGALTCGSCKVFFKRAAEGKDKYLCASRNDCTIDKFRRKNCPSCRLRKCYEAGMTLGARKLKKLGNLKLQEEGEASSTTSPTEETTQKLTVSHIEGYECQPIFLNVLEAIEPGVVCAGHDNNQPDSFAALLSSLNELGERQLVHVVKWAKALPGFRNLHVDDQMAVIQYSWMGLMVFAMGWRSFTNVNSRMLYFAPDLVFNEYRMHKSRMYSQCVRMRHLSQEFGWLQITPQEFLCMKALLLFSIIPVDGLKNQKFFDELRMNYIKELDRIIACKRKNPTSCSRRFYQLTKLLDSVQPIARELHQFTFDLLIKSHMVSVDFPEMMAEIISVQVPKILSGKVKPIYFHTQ
Summary of the method: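 PC3 cells were starved 5 days in RPMI 1640 with 5% charcoal-stripped serum and seeded at 5000 cells/well. After 24 h they were cotransfected with AR-V7 or hAR mutant plasmid plus 50 ng ARR3tk-luciferase. At 48 h post-transfection, compounds were added for 24 h with 0.1 nM R1881. Luminescence was read from passive-lysis-buffer lysates; mutant tests used 10 μM.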

Androgen receptor [2] = target: T2, Androgen receptor (Homo sapiens, UniProt P10275); assay: Inhibition of androgen receptor transcriptional activity in human LNCaP cells after 3 days by eGFP assay; format: cell-based
T2 sequence (P10275 whole entry): T1 sequence (whole entry) with D592Q

Androgen receptor [3] = target: T2, Androgen receptor; assay: Inhibition of androgen receptor in human LNCaP cells assessed as inhibition of prostate-specific antigen secretion into media after 3 days; format: cell-based
[4] = target: T3, Androgen receptor (Homo sapiens) (UniProt P10275); assay: Binding affinity to biotinylated androgen receptor LBD (unknown origin) expressed in Escherichia coli BL21 by biolayer interferometry assay
T3 sequence (whole entry): T1 sequence (whole entry) with D592Q

[5] = target: T4, Glucocorticoid receptor (Homo sapiens) (UniProt P04150); assay: Inhibition of glucocorticoid receptor (unknown origin) transcriptional activity at […]
T4 sequence (whole entry): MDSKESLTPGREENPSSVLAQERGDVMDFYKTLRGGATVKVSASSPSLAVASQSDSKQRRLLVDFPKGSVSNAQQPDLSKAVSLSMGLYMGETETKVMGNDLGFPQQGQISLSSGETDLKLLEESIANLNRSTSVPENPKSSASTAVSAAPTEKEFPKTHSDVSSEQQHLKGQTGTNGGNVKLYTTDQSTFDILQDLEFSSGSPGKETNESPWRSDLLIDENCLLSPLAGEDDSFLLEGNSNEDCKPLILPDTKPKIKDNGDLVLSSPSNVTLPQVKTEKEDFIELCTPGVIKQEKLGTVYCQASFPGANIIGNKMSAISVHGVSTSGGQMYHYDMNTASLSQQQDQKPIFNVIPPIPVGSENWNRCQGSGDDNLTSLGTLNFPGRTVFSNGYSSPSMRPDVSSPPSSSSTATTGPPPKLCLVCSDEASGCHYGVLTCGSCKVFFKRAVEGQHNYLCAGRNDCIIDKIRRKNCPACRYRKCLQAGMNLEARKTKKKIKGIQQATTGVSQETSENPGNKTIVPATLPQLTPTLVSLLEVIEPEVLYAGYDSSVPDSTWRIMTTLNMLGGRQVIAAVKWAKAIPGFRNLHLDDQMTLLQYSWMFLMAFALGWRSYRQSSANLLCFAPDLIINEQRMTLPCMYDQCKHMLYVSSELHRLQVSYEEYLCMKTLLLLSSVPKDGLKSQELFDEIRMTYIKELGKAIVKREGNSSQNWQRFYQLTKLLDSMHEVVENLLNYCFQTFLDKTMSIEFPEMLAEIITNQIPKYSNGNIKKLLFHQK
Summary of the method: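 PC3 cells were starved 5 days in RPMI 1640 with 5% charcoal-stripped serum. They were cotransfected with GR or PR plasmid plus 50 ng ARR3tk-luciferase, and 48 h later treated with compound for 24 h. Stimulation was 1 nM dexamethasone (GR) or progesterone (PR). Luciferase luminescence was read from cell lysates.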

Row | inhibition [1] | IC50 (Androgen receptor [2]) | IC50 (Androgen receptor [3]) | inhibition [4] | inhibition [5] | Activity [4] | SMILES
1 | inactive | 330 nM | 280 nM | inactive | inactive | – | c1ccc(-c2csc(N3CCOCC3)n2)cc1
2 | inactive | 120 nM | 170 nM | – | inactive | inactive | Brc1ncn(-c2csc(N3CCOCC3)n2)c1Br

From ChEMBL document CHEMBL3352043, “Discovery of small-molecule inhibitors selectively targeting the DNA-binding domain of the human androgen receptor” (J Med Chem, 2014)
